From PubChem
An excerpt weighted towards active compounds, which were near 6.4% of everything screened.
Ecoli tolC: growth inhibitors of E. coli tolC mutant, primary screen, strain BW25113 ΔtolC::kan, 384-well. OD615. growth inhibition, % at 10 µM (by protocol). actives 2.2% (n = 65,000);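 active means growth inhibition at or above a cutoff equal to the mean over every tested compound plus 3 SD, cut at about 60% in these data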;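 further: growth measured after 20 h incubation at 37 °C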
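Test system: E. coli BW25113 ΔtolC::kan bacteria | Medium: Kanamycin-containing LB broth (50 µg/mL) | Dosing: One dose of 10 µM final | Times: 20 h incubation with compound, 37 °C | Detection: Optical density read at 615 nm | Read-out basis: Percent growth inhibition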
Ecoli WT expand: growth inhibitors of wild-type E. coli, primary screen, strain BW25113, expanded library, OD600. OD600 absorbance. growth inhibition, % at 100 µM. actives 0.15% (n = 98,000). AID 710, 2007;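 active means growth inhibition above about 50% at one test dose, limit read from the data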;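 further: growth measured after 20 h incubation at 37 °C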
Jurkat viability: cytotoxicity toward Jurkat T cells, primary screen, cytotoxicity control, cell-based, Jurkat E6.1, 60K MLSMR library; AID 463, 2006; actives 1.2% (n = 56,000); Jurkat E6.1 viability, ATP luminescence, 48 h; inhibition, % at 4 µM;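 active means inhibition above the mean inhibition of all tested compounds plus 3 SD, cut at about 28% in these data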
H69AR growth 86K: proliferation blockers of H69AR lung cancer cells, primary screen, cell-based, human, 86K library | H69AR lung tumor viability, ATP luminescence, 72 h; active compounds read low | viability, % at 10 µM | actives 6% (n = 85,000);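 active means viability at or below 40%; inactive means viability above 40%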;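 further: multidrug resistant small cell line overexpressing MRP-1 efflux transporter; 100% = mean luminescence of untreated control wells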
Fibroblast inh: antiproliferative effect on LL 47 fibroblasts – human, LL 47 cells, CellTiter-Glo luminescence, primary screen; LL 47 human lung fibroblast viability, ATP luminescence; active compounds read low; viability, % at 10 µM; AID 719, 2007; actives 1.1% (n = 85,000);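 active means viability at or below 50% in the single dose screen; inactive means viability above 50%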;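 further: compound exposure lasted 72 h before the ATP readout; 100% = median luminescence of untreated cell-only wells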
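Test system: LL 47 human lung fibroblasts / Incubation: 72 h compound exposure at 37 °C after overnight plating / Technique: luminescent ATP detection, CellTiter-Glo / Compound dosing: 0.1% DMSO in all compound wells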
HUVEC inhibit: inhibitors of HUVEC proliferation, primary screen, cell-based, 384-well | CellTiter-Glo luminescence, 72 h; active compounds read low | viability, % at 10 µM (by protocol) | actives 1.1% (n = 86,000);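 active means viability at or below 30%; inactive means viability above 30%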;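 further: 100% = median luminescence of DMSO-only cell control wells on each plate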
The depositor's hits bear a star.

Cc1nc2ccc(NC(=O)c3cccc(S(=O)(=O)N4CC(C)OC(C)C4)c3)cc2s1 (stereo not drawn) was read as Ecoli WT expand 3, H69AR growth 86K 42, Fibroblast inh 93 and HUVEC inhibit 93.
`COc1ccc2[nH]c(=O)c(CN(C)C(=O)COc3ccccc3)cc2c1` gave Ecoli tolC -6, Ecoli WT expand 1, Jurkat viability -3, H69AR growth 86K 85, Fibroblast inh 109 and HUVEC inhibit 94.
For O=[N+]([O-])c1ccc(N2CCN(c3ccc(Cl)nn3)CC2)cc1NC1CC1 the results were H69AR growth 86K 50, Fibroblast inh 92 and HUVEC inhibit 88.
`O=C(Nc1nc(SCc2ccc(F)cc2)ns1)c1ccco1` gave Ecoli tolC 81*, Jurkat viability 0, H69AR growth 86K 84, Fibroblast inh 108 and HUVEC inhibit 91.
Screening COC(=O)c1ccc(C(=O)OC)c(NC(=O)COC(=O)CC2CC3CCC2C3)c1 (stereo not drawn) returned Ecoli WT expand -13.
`Cc1ccc2[nH]c(=O)c(CN(Cc3ccco3)S(=O)(=O)c3c(C)ccc4nsnc34)cc2c1` gave Ecoli tolC 8, Ecoli WT expand -5, Jurkat viability -10, H69AR growth 86K 94, Fibroblast inh 95 and HUVEC inhibit 82.
`CC(C)C1C(C#N)=C(N)Oc2n[nH]c(-c3ccc4ccccc4c3)c21` (stereo not drawn) gave Ecoli WT expand -4, H69AR growth 86K 16*, Fibroblast inh 62 and HUVEC inhibit 40.
O=C(Cn1cnc2ccccc2c1=O)NCCC(=O)N1CCN(c2ccccc2)CC1 was read as Ecoli tolC -7, Ecoli WT expand 0, Jurkat viability 1, H69AR growth 86K 83, Fibroblast inh 113 and HUVEC inhibit 107.
Screening CCOc1nc(Nc2ccc(OC)c(Cl)c2)nc(OCC)n1 returned Ecoli WT expand -12, H69AR growth 86K 36*, Fibroblast inh 92 and HUVEC inhibit 90.
O=c1cc(CN2CCN(c3ccccc3)CC2)c2cc(O)c(-c3ccccc3)cc2o1 was read as Ecoli tolC -5, Ecoli WT expand 0, Jurkat viability 5, H69AR growth 86K 5.0*, Fibroblast inh 48* and HUVEC inhibit 35.
For O=C(Nc1ccc(Oc2cccnc2)cc1)c1ccccc1F the results were Ecoli WT expand 0.
O=C(CCN1CCN(CCO)CC1)Nc1ccc(OCc2ccccc2)cc1 was read as Ecoli tolC -15, Ecoli WT expand 14, Jurkat viability 4, H69AR growth 86K 83, Fibroblast inh 96 and HUVEC inhibit 89.
COc1ccc(Nc2nc(C)cc(C)c2C#N)cc1OC was read as Ecoli tolC -8, Ecoli WT expand -11, Jurkat viability -6, H69AR growth 86K 89, Fibroblast inh 102 and HUVEC inhibit 104.
Screening O=C1c2ccccc2NC(c2ccco2)N1O (stereo not drawn) returned Ecoli tolC -16, Ecoli WT expand 9, Jurkat viability -4, H69AR growth 86K 88, Fibroblast inh 101 and HUVEC inhibit 102.
CCOc1ccc(N(CC(=O)Nc2cccc(OC)c2)S(=O)(=O)c2c(C)noc2C)cc1 was read as Ecoli tolC 70*, Ecoli WT expand -21, Jurkat viability 8, H69AR growth 86K 72, Fibroblast inh 89 and HUVEC inhibit 88.
CCn1c(=N)n(CC(=O)C23CC4CC(CC(C4)C2)C3)c2ccccc21 was read as Ecoli tolC 99*, Ecoli WT expand 17, Jurkat viability 4, H69AR growth 86K 29*, Fibroblast inh 110 and HUVEC inhibit 3.4*.
COc1ccc(CC(=O)Nc2cccc(-c3nnc(-c4cccc(C)c4)o3)c2)cc1OC was read as Ecoli tolC 1, Ecoli WT expand 1, Jurkat viability 43*, H69AR growth 86K 41, Fibroblast inh 35* and HUVEC inhibit 3.2*.
`CC(=O)c1ccccc1OCC(O)CN1CCN(C(c2ccccc2)c2ccccc2)CC1` (stereo not drawn) gave Ecoli tolC 74*, Ecoli WT expand -3, Jurkat viability 5, H69AR growth 86K 9.8*, Fibroblast inh 77 and HUVEC inhibit 69.
`CCC(C)C(NCc1cccc(C)c1)C(=O)O` (stereo not drawn) gave Ecoli tolC -6.
Screening COC(=O)c1ccc2c(=O)n(Cc3ccco3)c(SCC(=O)Nc3ccc(C)c(Cl)c3)nc2c1 returned Ecoli tolC 6, Ecoli WT expand -3, Jurkat viability -1, H69AR growth 86K 8.1*, Fibroblast inh 12* and HUVEC inhibit 50.
`CCOC(=O)N1CCC(NC(=O)CCc2c(C)nc3c(c(C)nn3C(C)(C)C)c2C)CC1` gave Ecoli tolC 9, Ecoli WT expand -2, Jurkat viability 7, H69AR growth 86K 100, Fibroblast inh 101 and HUVEC inhibit 113.
For C=CCn1c(SCC(=O)Nc2cc(C)on2)nc2sc(CC)cc2c1=O the results were Ecoli WT expand 1.
Screening CCOC(=O)N1CCc2c(sc3c2C(=O)NC(c2ccc(-c4ccc(Cl)cc4)o2)N3)C1 (stereo not drawn) returned Ecoli tolC 3, Jurkat viability 0, H69AR growth 86K 30*, Fibroblast inh 53 and HUVEC inhibit 89.
Oc1ccc(C2Nc3cccc4cccc(c34)N2)c(O)c1 was read as Ecoli WT expand 11, H69AR growth 86K 17*, Fibroblast inh 83 and HUVEC inhibit 82.
COc1cccc(OC)c1-c1nn2c(-c3cc(-c4ccccc4)n[nH]3)nnc2s1 was read as Ecoli tolC 10, Ecoli WT expand -1 and Jurkat viability 66*.
`Cc1ccc(C)c(C(C)NC(=O)C2C3CCC(O3)C2C(=O)O)c1` (stereo not drawn) gave Ecoli tolC -13, Ecoli WT expand 1, Jurkat viability -1, H69AR growth 86K 23*, Fibroblast inh 105 and HUVEC inhibit 29*.
Screening O=C(Nc1ccc(-c2nc3ccccc3o2)cc1)c1cc(-n2cnnc2)ccc1Cl returned H69AR growth 86K 74, Fibroblast inh 109 and HUVEC inhibit 72.
`O=[N+]([O-])c1ccc(Cl)cc1Sc1nc2ccccc2o1` gave H69AR growth 86K 25*, Fibroblast inh 95 and HUVEC inhibit 41.
`Cc1ccc(NC(=O)c2cc(-c3ccc(C)o3)nc3ccccc23)cc1` gave Ecoli WT expand -9, H69AR growth 86K 32*, Fibroblast inh 90 and HUVEC inhibit 94.
CC(=O)N1CCN(c2ccccc2NC(=O)COc2ccc(Cl)cc2Cl)CC1 was read as Ecoli tolC 25, Ecoli WT expand 0, Jurkat viability 7, H69AR growth 86K 57, Fibroblast inh 84 and HUVEC inhibit 92.
